The nature of experiment [1]: reducers of endogenous Her2 protein level, primary screen, SKBR3 breast tumor cells, AlphaScreen, ATP viability (AID 461;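 active = Her2 level under about 52% in both replicate screens, with viability over 70% of control, limit read from the data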;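 as to Her2 level: lower value means less Her2 protein in the cells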;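 as to viability: percent of carrier control wells set as 100% viability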). The settings on record: 18-24 h, measured here: SKBR3 viability, ATP luminescence, at 10 µM. A general note: Bead proximity is the source of the signal in Alpha formats.
For experiment [2], the target named is Receptor tyrosine-protein kinase erbB-2 (Homo sapiens) (UniProt P04626). The experiment is described as above. The settings on record: 18-24 h, at 10 µM, stronger effect = lower value.
A short description of experiment [3]: SK-BR-3 cell growth inhibitors, pilot screen, 24 h, human (AID 572;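 active = viability at or below 10% of carrier control in both of two separate runs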;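 also: compound exposure lasted between 18 and 24 h rather than exactly 24 h; 100% = carrier-treated control wells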). The settings on record: SK-BR-3 viability, CellTiter-Glo luminescence, at 10 µM, stronger effect = lower value. (In ATP-based viability assays light output follows the ATP content of the culture.)
Experiment [4] is described as follows: HUVEC growth inhibition – cell-based, human, primary screen (AID 575).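 Also: 100% = median of untreated cell wells with 0.1% DMSO on each plate.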 The settings on record: HUVEC proliferation, CellTiter-Glo luminescence, 72 h; at 10 µM; stronger effect = lower value. In short, it runs like this: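 material = primary HUVEC, no more than 12 passages | input = 1250 cells per well | controls = vehicle and MePR control wells | measured by = CTG luminescence | times = 72 h compound incubation | format = collagen-coated 384-well format | read-out = % viability vs DMSO wells | doses = single 10 µM dose, 0.1% DMSO, from 5x medium stock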

Experiment [5] is described as follows: growth inhibitors of H69AR lung tumor, primary screen, human, duplicate replicates (AID 580;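 active = viability at or under a set limit in both replicates, limit being median viability minus 3 SD, cut at about 48% in these data, passing the limit was not always enough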;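 also: 100% = mean luminescence of untreated wells and 0% = no signal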). The settings on record: H69AR lung tumor cells viability, ATP luminescence, 72 h; at 10 µM; stronger effect = lower value.
Experiment [6] is described as follows: reversal of MRP1-mediated doxorubicin resistance, pilot screen, H69AR cells, doxorubicin co-treatment (AID 601;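 active = viability loss from added drug above about 55%, and viability with drug at most 40%, in both replicates, limit read from the data, passing the limit was not always enough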). The note with it: CellTiter-Glo, 72 h, at 10 µM; for differential viability (reversal): stronger effect = higher value.
The nature of experiment [7]: 384-well plate pilot, post-Golgi transport modulator project, inhibition of yeast transport mutant growth (AID 636; in the data active = inhibition above about 31%). The note with it: absorbance 615 nm, about 18 h, stronger effect = higher value.
Experiment [8] in a line: growth suppression of yeast trafficking mutant, preliminary HTS, modulators of trafficking downstream of Golgi apparatus project, 1536-format plate, OD 615 nm (AID 637; in the data active = inhibition above about 30%). The note with it: yeast transport mutant growth, absorbance 615 nm, 18 h; stronger effect = higher value.
The mark [9] stands for this setting: H69AR cells + 2 uM doxorubicin, measured here: viability with 2 uM doxorubicin, stronger effect = lower value.
[10] abbreviates: H69AR cells, compound alone cytotoxicity.

SMILES strings stand for the structures. The source made the active and inactive calls.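 The calls were made as follows, unless noted: active = viability at or below 30% in both replicate assays; inconclusive = viability at or below 30% in just one of the two assays; inactive = the rest.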

Receptor tyrosine-protein kinase erbB-2 (Homo sapiens), sequence (P04626 whole entry, looked up): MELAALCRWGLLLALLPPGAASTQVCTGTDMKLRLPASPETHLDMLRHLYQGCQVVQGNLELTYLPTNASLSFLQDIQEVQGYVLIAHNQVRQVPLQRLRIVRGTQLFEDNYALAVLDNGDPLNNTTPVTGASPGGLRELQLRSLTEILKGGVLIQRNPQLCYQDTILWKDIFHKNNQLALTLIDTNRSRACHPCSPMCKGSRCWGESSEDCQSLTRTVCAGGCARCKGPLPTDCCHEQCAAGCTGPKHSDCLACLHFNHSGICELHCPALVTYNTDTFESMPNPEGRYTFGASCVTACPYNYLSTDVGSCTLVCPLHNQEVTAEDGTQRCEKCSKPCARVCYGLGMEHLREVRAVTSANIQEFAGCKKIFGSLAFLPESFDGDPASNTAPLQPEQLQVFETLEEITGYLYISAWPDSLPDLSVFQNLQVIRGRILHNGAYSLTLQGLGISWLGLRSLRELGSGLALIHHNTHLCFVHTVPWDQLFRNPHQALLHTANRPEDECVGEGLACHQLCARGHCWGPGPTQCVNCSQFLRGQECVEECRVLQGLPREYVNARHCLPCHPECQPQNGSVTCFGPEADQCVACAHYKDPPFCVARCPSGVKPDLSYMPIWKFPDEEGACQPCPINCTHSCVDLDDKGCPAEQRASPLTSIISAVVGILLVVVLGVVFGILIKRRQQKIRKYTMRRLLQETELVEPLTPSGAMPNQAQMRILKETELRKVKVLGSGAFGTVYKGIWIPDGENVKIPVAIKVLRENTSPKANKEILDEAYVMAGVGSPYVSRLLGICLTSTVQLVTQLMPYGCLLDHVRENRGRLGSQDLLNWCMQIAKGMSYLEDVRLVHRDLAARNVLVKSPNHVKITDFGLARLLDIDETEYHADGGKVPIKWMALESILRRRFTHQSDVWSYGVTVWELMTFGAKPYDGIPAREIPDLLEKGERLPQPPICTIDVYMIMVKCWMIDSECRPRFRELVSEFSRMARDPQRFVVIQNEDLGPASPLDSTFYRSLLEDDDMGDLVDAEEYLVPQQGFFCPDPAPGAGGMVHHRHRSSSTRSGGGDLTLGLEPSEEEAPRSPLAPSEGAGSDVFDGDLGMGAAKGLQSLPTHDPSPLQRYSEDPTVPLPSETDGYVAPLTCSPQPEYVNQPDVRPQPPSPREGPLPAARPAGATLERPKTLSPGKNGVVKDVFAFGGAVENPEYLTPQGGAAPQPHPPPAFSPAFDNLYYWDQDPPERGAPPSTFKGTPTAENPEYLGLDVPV

On to `Fc1ccccc1-c1nc(-c2ccccc2)no1`, for which the viability was 85.5% in experiment [1]; 85.5% (inactive) in experiment [3]; 81.4% (inactive) in experiment [4]; 111% (inactive) in experiment [5]; 90.9% in experiment [6] (setting [9]); 111% in experiment [6] (setting [10]). For the same compound, the Her2 level in experiment [2] is 69% (inactive). Besides, in experiment [6] (H69AR cells + 2 uM doxorubicin), the differential viability (reversal) was 19.6% (inactive). For the same compound, the inhibition in experiment [7] was 1.05% (inactive); in experiment [8] it was -3.87% (inactive).
`COc1ccc(-c2nc(C#N)c(NCCCN(C)C)o2)cc1OC`: the viability in experiment [1] is 95%; in experiment [3] it was 95% (inactive); in experiment [4], 102% (inactive); in experiment [5], 96.2% (inactive); in experiment [6] (setting [9]), 93.1%; in experiment [6] (setting [10]), 96.2%. In addition, the Her2 level in experiment [2] is 111% (inactive). For the same compound, the differential viability (reversal) in experiment [6] (H69AR cells + 2 uM doxorubicin) is 3.08% (inactive). The inhibition is -0.26% (inactive) in experiment [7] and -5% (inactive) in experiment [8].
`Cc1cccc(N2CCN(S(=O)(=O)c3ccc4c(c3)CCC(=O)N4)CC2C)c1` (stereo not given): the viability is 110% in experiment [1]; 110% (inactive) in experiment [3]; 84.7% (inactive) in experiment [4]; 73.6% (inactive) in experiment [5]; 83.9% in experiment [6] (setting [9]); 73.6% in experiment [6] (setting [10]). Also, the Her2 level in experiment [2] is 95% (inactive). For the same compound, in experiment [6] (H69AR cells + 2 uM doxorubicin), the differential viability (reversal) was -10.3% (inactive). The inhibition in experiment [7] was -5.13% (inactive); in experiment [8], -2.18% (inactive).
Regarding `CCN(c1c(C)n(C)n(-c2ccccc2)c1=O)S(C)(=O)=O`, the viability in experiment [1] was 98.5%; in experiment [3], 98.5% (inactive); in experiment [4], 102% (inactive); in experiment [5], 95.6% (inactive); in experiment [6] (setting [9]), 88.7%; in experiment [6] (setting [10]) it was 95.6%. The Her2 level in experiment [2] was 79.5% (inactive). Also, the differential viability (reversal) in experiment [6] (H69AR cells + 2 uM doxorubicin) was 6.92% (inactive). For the same compound, the inhibition was -6.76% (inactive) in experiment [7] and 4.29% (inactive) in experiment [8].
Regarding `COC(=O)c1c(NC(=O)c2ccc(S(=O)(=O)N3CCOCC3)cc2)sc2c1CCN(C)C2`, the viability was 96% in experiment [1]; 96% (inactive) in experiment [3]; 94.8% (inactive) in experiment [4]; 90% (inactive) in experiment [5]; 95.3% in experiment [6] (setting [9]); 90% in experiment [6] (setting [10]). In addition, the Her2 level in experiment [2] was 106% (inactive). Also, in experiment [6] (H69AR cells + 2 uM doxorubicin), the differential viability (reversal) is -5.3% (inactive). Also, the inhibition in experiment [7] is -5.26% (inactive); in experiment [8], -7.46% (inactive).
Consider `CN(C(=O)COC(=O)C1CCN(S(=O)(=O)c2cccs2)CC1)C1CCS(=O)(=O)C1` (stereo not given), for which the viability in experiment [1] was 118%; in experiment [3], 118% (inactive); in experiment [4], 94.9% (inactive); in experiment [5] it was 99.8% (inactive); in experiment [6] (setting [9]) it was 87.2%; in experiment [6] (setting [10]) it was 99.8%. Besides, the Her2 level in experiment [2] was 127% (inactive). Moreover, the differential viability (reversal) in experiment [6] (H69AR cells + 2 uM doxorubicin) is 12.6% (inactive). The values for the inhibition in experiment [7] and in experiment [8] were -4.4% (inactive) and -7.74% (inactive), respectively.
Consider `CC(Sc1nnnn1-c1ccccc1)C(=O)Nc1ccc(Cl)cn1` (stereo not given), for which the viability in experiment [1] is 87.5%; in experiment [3], 87.5% (inactive); in experiment [4], 73.9% (inactive); in experiment [5] it was 92.7% (inactive); in experiment [6] (setting [9]), 86.1%; in experiment [6] (setting [10]) it was 92.7%. For the same compound, the Her2 level in experiment [2] was 89% (inactive). Moreover, the differential viability (reversal) in experiment [6] (H69AR cells + 2 uM doxorubicin) was 6.54% (inactive). Further, the inhibition in experiment [7] is -2.76% (inactive); in experiment [8], 5.4% (inactive).
Consider `Cc1ccc(-c2noc(-c3ccccc3C(=O)NCC3CCCO3)n2)cc1` (stereo not given), for which the viability in experiment [1] was 91%; in experiment [3], 91% (inactive); in experiment [4], 100% (inactive); in experiment [5], 100% (inactive); in experiment [6] (setting [9]) it was 94.4%; in experiment [6] (setting [10]), 100%. For the same compound, the Her2 level in experiment [2] is 107% (inactive). Moreover, the differential viability (reversal) in experiment [6] (H69AR cells + 2 uM doxorubicin) was 5.99% (inactive). The results for the inhibition in experiment [7] and in experiment [8] were -0.13% (inactive) and -3.97% (inactive), respectively.
Turning to `Cc1nnc(SCC(=O)N2CCC(C(=O)Nc3nccs3)CC2)n1Cc1ccccc1`, the viability was 91.5% in experiment [1]; 91.5% (inactive) in experiment [3]; 96.2% (inactive) in experiment [4]; 91.5% (inactive) in experiment [5]; 86.1% in experiment [6] (setting [9]); 91.5% in experiment [6] (setting [10]). For the same compound, the Her2 level in experiment [2] is 80% (inactive). Also, the differential viability (reversal) in experiment [6] (H69AR cells + 2 uM doxorubicin) is 5.37% (inactive). Also, the inhibition in experiment [7] is -3.87% (inactive); in experiment [8], 0.33% (inactive).
With `Cn1c(-c2ccccc2)c(CCO)c2ccccc21`, the viability is 97% in experiment [1]; 97% (inactive) in experiment [3]; 114% (inactive) in experiment [4]; 94.7% (inactive) in experiment [5]; 97.4% in experiment [6] (setting [9]); 94.7% in experiment [6] (setting [10]). The Her2 level in experiment [2] is 78.5% (inactive). In addition, the differential viability (reversal) in experiment [6] (H69AR cells + 2 uM doxorubicin) was -2.71% (inactive). Also, the values for the inhibition in experiment [7] and in experiment [8] were -0.79% (inactive) and -2.9% (inactive), respectively.
With `CCOc1ccc2c(c1)sc1nc(C(=O)OC)cc(=O)n12`, the viability in experiment [1] is 94%; in experiment [3] it was 94% (inactive); in experiment [4], 104% (inactive); in experiment [5] it was 84.8% (inactive); in experiment [6] (setting [9]) it was 85.4%; in experiment [6] (setting [10]) it was 84.8%. For the same compound, in experiment [2], the Her2 level is 84% (inactive). Also, the differential viability (reversal) in experiment [6] (H69AR cells + 2 uM doxorubicin) was -0.545% (inactive). Besides, the inhibition in experiment [7] is -6.49% (inactive); in experiment [8] it was -6% (inactive).
As to `Cc1cccc(-c2nnc(SCC#N)n2-c2cccc(Cl)c2)c1`, the viability in experiment [1] is 90.5%; in experiment [3], 90.5% (inactive); in experiment [4], 104% (inactive); in experiment [5], 84.6% (inactive); in experiment [6] (setting [9]), 88.6%; in experiment [6] (setting [10]), 84.6%. Moreover, the Her2 level in experiment [2] is 83.5% (inactive). In addition, in experiment [6] (H69AR cells + 2 uM doxorubicin), the differential viability (reversal) was -3.93% (inactive). The inhibition in experiment [7] is -6% (inactive); in experiment [8] it was 0% (inactive).
As for `Cc1cc(C)c2c(n1)nn1c(N3CCN(c4cccc(Cl)c4)CC3)cc(C)nc21`, the viability in experiment [1] is 98.5%; in experiment [3] it was 98.5% (inactive); in experiment [4], 61.8% (inactive); in experiment [5], 23.1% (active); in experiment [6] (setting [9]), 16.7%; in experiment [6] (setting [10]), 23.1%. For the same compound, in experiment [2], the Her2 level is 83.5% (inactive). Moreover, the differential viability (reversal) in experiment [6] (H69AR cells + 2 uM doxorubicin) is 6.38% (inactive). The inhibition is -5.68% (inactive) in experiment [7] and 3.65% (inactive) in experiment [8].
Regarding `NC(=O)c1nsnc1-c1ccccc1O`, the viability in experiment [1] was 105%; in experiment [3] it was 105% (inactive); in experiment [4] it was 99.9% (inactive); in experiment [5], 90.2% (inactive); in experiment [6] (setting [9]), 97.2%; in experiment [6] (setting [10]), 90.2%. The Her2 level in experiment [2] is 124% (inactive). Also, the differential viability (reversal) in experiment [6] (H69AR cells + 2 uM doxorubicin) is -6.96% (inactive). Further, the inhibition is 2.24% (inactive) in experiment [7] and 16.8% (inactive) in experiment [8].
For the compound `O=C(Nc1ccc(F)cc1)c1cccc2c1C(=O)N(Cc1ccccn1)C2`, the viability was 95.5% in experiment [1]; 95.5% (inactive) in experiment [3]; 87.5% (inactive) in experiment [4]; 96% (inactive) in experiment [5]; 79.9% in experiment [6] (setting [9]); 96% in experiment [6] (setting [10]). In addition, the Her2 level in experiment [2] is 90% (inactive). Moreover, the differential viability (reversal) in experiment [6] (H69AR cells + 2 uM doxorubicin) was 16.1% (inactive). For the same compound, the inhibition in experiment [7] was -0.92% (inactive); in experiment [8] it was -3.06% (inactive).
In the case of `COc1cccc(N2CCN(C(=O)C3C4C=CC5(CN(Cc6ccccc6Cl)C(=O)C35)O4)CC2)c1` (stereo not given), the viability is 83.5% in experiment [1]; 83.5% (inactive) in experiment [3]; 78.6% (inactive) in experiment [4]; 100% (inactive) in experiment [5]; 91.3% in experiment [6] (setting [9]); 100% in experiment [6] (setting [10]). For the same compound, the Her2 level in experiment [2] is 97% (inactive). The differential viability (reversal) in experiment [6] (H69AR cells + 2 uM doxorubicin) is 9.13% (inactive). Besides, the inhibition was -3.42% (inactive) in experiment [7] and -6.17% (inactive) in experiment [8].

One may read the viability as a read-out of living cells in per cent, often relative to untreated cells. The inhibition is the drop in the measured response relative to a control, in per cent.

(Values after PubChem BioAssay.)
